Data published in ChEMBL document CHEMBL2434855, “Aggrecanase-2 inhibitors based on the acylthiosemicarbazide zinc-binding group” (Eur J Med Chem, 2013).

Key:
[1] = target: T1, Disintegrin and metalloproteinase domain-containing protein 17 (Homo sapiens, UniProt P78536); test: Inhibition of human TACE after 5 mins
Collagenase 3 = Collagenase 3 (Homo sapiens, UniProt P45452); test: Inhibition of human MMP-13 after 10 mins
Neutrophil collagenase = Neutrophil collagenase (Homo sapiens, UniProt P22894); test: Inhibition of human MMP-8 using Mca-Pro-Cha-Gly-Nva-His-Ala-Dpa-NH2 as substrate after 120 mins
[2] = target: T2, 72 kDa type IV collagenase (Homo sapiens, UniProt P08253); test: Inhibition of human MMP-2 using NFF-2 as substrate at 10 uM after 90 mins
Target sequence in this assay (P08253 110-660 limits assumed): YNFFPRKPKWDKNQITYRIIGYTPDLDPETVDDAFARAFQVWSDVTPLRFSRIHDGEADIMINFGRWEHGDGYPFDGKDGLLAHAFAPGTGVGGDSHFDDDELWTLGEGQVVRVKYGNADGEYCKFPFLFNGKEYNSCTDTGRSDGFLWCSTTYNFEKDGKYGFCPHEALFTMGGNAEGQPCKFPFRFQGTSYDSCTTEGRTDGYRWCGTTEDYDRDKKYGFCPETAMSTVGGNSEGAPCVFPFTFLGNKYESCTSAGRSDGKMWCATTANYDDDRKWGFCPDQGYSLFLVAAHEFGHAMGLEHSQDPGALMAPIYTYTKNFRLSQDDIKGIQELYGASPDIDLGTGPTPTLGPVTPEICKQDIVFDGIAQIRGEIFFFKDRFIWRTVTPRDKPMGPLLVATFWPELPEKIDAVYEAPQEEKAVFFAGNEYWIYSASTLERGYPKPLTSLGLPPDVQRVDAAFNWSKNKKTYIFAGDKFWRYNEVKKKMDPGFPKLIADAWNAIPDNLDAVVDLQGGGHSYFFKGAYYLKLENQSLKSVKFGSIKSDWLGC

[3] = target: T3, A disintegrin and metalloproteinase with thrombospondin motifs 5 (Homo sapiens) (UniProt Q9UNA0); test: Inhibition of human recombinant ADAMTS-5 using bovine articular aggrecan as substrate incubated 20 mins prior to substrate addition measured after 48 hrs by spectrophotometry
T3 sequence (whole entry): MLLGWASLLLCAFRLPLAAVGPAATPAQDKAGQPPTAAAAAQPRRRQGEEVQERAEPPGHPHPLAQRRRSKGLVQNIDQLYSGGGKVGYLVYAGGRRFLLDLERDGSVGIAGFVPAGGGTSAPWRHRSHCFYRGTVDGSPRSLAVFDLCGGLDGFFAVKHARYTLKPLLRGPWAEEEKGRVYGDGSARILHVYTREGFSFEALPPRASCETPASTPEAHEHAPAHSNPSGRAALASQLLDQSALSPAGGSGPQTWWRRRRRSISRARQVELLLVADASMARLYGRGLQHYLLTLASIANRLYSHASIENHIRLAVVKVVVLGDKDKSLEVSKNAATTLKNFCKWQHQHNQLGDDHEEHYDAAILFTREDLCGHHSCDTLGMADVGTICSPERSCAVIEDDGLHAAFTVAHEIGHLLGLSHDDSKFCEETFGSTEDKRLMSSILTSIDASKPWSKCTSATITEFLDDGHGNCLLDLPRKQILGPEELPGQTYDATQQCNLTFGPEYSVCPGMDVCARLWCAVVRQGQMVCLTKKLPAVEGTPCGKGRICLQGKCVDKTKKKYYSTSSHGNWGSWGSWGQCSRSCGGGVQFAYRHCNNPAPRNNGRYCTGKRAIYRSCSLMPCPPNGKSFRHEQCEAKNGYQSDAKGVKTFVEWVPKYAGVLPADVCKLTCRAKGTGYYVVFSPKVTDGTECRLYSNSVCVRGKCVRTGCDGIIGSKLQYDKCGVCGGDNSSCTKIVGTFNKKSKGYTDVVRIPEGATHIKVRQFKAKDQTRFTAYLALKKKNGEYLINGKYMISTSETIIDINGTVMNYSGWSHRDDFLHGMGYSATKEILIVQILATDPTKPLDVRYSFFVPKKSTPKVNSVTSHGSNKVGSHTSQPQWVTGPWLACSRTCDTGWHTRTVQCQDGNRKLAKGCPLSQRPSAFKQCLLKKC
Procedure, shortened: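 ADAMTS-5 (3.4 µL of 600 nM stock) was pre-incubated 20 min at 37 °C with compound or 4% DMSO vehicle in Tris/NaCl/CaCl₂/Brij35, pH 7.5. Bovine articular aggrecan (50 µg/mL final) was added for 48 h at 37 °C, then stopped with EDTA. Samples were bound to PVDF and digested with chondroitinase ABC and keratanase. The ARGSVIL neoepitope was detected by BC-3 ELISA with TMB, read at 450 nm.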

[4] = target: T4, Interstitial collagenase (Homo sapiens) (UniProt P03956); test: Inhibition of human MMP-1 using DNP-Pro-Cha-Gly-Cys(Me)-His-Ala-Lys(n-Me-Abz)-NH2 as substrate at 10 uM after 40 mins
T4 sequence (whole entry): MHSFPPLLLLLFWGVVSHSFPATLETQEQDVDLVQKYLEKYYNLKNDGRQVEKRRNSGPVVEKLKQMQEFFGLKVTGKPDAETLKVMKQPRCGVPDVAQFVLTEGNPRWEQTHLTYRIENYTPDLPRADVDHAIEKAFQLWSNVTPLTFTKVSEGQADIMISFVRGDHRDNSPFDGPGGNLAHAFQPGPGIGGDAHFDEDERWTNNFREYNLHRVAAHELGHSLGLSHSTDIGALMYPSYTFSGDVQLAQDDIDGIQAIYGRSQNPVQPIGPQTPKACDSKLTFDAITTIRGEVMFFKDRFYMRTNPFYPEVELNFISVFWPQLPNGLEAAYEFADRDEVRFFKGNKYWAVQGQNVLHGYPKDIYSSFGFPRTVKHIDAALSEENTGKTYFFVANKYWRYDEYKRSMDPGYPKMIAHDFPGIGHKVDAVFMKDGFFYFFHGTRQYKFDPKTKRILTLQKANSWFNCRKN

[5] = target: T2, 72 kDa type IV collagenase; test: Inhibition of human MMP-2 using NFF-2 as substrate after 90 mins
Target sequence in this assay (P08253 whole entry): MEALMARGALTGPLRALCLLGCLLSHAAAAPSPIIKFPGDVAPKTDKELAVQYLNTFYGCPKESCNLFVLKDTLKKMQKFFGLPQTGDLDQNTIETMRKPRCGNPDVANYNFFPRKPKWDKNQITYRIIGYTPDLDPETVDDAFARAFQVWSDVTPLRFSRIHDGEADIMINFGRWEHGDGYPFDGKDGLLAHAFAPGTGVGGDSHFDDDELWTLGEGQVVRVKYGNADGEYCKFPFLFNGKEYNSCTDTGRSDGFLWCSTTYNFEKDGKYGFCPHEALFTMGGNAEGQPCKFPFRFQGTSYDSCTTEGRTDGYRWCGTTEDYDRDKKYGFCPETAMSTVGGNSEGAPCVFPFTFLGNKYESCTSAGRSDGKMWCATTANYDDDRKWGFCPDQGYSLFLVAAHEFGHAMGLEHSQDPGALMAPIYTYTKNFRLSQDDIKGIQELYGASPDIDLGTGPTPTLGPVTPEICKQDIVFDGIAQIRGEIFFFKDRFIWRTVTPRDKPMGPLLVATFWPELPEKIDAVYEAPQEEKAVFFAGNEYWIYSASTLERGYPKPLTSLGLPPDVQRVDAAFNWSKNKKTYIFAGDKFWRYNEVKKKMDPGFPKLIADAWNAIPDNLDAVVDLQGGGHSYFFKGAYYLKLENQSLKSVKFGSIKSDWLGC

[6] = target: T5, Matrix metalloproteinase-9 (Homo sapiens, UniProt P14780); test: Inhibition of human MMP-9 using NFF-2 as substrate after 90 mins
Matrilysin = target: T6, Matrilysin (Homo sapiens, UniProt P09237); test: Inhibition of human MMP-7 after 45 mins
T6 sequence (P09237 whole entry): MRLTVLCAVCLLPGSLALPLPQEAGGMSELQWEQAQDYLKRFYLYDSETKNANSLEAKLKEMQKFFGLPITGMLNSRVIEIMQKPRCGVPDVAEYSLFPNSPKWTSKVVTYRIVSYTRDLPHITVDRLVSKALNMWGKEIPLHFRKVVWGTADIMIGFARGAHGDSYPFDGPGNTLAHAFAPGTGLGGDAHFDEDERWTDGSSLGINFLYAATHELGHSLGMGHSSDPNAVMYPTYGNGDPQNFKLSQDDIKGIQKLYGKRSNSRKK

Interstitial collagenase = target: T7, Interstitial collagenase (Homo sapiens, UniProt P03956); test: Inhibition of human MMP-1 using DNP-Pro-Cha-Gly-Cys(Me)-His-Ala-Lys(n-Me-Abz)-NH2 as substrate after 40 mins
T7 sequence (P03956 whole entry): T4 sequence (whole entry)

[7] = target: T1, Disintegrin and metalloproteinase domain-containing protein 17; test: Inhibition of human TACE at 10 uM after 5 mins
[8] = target: T5, Matrix metalloproteinase-9; test: Inhibition of human MMP-9 using NFF-2 as substrate at 10 uM after 90 mins
Stromelysin-1 [9] = target: T8, Stromelysin-1 (Homo sapiens, UniProt P08254); test: Inhibition of human MMP-3 using NFF-2 as substrate after 30 mins
Target sequence in this assay (P08254 whole entry): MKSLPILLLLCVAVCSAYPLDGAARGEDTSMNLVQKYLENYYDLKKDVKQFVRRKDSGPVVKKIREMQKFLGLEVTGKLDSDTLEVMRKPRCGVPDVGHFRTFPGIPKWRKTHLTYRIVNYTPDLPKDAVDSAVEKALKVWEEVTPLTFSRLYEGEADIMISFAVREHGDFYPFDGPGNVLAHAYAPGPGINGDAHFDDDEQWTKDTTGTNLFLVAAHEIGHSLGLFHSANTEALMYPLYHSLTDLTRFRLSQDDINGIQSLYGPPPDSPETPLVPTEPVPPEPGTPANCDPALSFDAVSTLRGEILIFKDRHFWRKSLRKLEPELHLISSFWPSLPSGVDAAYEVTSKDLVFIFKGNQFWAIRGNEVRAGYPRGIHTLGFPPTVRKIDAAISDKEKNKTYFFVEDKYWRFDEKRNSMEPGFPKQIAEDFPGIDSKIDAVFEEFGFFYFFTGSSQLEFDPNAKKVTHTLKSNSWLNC

[10] = target: Macrophage metalloelastase (Homo sapiens, UniProt P39900); test: Inhibition of human MMP-12 after 60 mins
[11] = target: T9, A disintegrin and metalloproteinase with thrombospondin motifs 5 (Homo sapiens, UniProt Q9UNA0); test: Inhibition of human recombinant ADAMTS-5 using QTVTWPDMELPLPRNITEGEARGSVIL-TVKPIFEVSPSPL(biotinyl)K as substrate incubated 10 mins prior to substrate addition measured after 3 hrs by spectrophotometry
T9 sequence (Q9UNA0 whole entry): T3 sequence (whole entry)

Stromelysin-1 [12] = target: T8, Stromelysin-1; test: Inhibition of human MMP-3 using NFF-2 as substrate at 10 uM after 30 mins
Target sequence in this assay (P08254 100-477 limits assumed): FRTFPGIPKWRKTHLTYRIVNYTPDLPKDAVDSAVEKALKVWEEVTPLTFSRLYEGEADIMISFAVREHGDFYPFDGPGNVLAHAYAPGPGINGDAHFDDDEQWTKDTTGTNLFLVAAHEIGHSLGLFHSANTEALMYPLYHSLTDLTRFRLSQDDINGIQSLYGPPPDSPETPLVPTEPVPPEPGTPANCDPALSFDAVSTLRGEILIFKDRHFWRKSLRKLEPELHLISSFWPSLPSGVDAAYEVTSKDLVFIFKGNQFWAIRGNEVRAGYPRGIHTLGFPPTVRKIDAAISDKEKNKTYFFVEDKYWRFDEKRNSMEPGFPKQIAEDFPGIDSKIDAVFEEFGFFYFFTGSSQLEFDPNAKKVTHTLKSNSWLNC

T5 sequence (P14780 whole entry): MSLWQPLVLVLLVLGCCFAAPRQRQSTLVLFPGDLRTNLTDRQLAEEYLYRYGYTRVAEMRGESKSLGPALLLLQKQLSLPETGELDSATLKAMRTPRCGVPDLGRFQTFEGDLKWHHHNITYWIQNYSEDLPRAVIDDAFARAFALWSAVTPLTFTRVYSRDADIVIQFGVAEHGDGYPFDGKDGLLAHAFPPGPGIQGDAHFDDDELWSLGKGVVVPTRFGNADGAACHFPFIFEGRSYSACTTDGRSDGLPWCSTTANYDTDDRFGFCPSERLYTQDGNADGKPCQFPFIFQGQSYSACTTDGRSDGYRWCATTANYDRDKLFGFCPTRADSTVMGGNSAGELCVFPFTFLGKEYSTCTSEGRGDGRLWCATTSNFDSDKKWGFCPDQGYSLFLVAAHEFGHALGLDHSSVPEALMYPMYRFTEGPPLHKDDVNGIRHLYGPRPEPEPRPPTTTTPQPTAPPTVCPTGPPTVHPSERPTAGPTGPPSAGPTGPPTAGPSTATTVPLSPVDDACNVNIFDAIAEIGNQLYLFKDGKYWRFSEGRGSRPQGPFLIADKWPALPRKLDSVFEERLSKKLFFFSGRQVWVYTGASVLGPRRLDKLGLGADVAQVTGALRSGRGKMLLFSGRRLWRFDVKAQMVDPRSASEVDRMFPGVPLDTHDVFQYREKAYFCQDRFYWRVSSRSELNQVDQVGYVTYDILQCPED
T1 sequence (P78536 whole entry, the tested form may be a part): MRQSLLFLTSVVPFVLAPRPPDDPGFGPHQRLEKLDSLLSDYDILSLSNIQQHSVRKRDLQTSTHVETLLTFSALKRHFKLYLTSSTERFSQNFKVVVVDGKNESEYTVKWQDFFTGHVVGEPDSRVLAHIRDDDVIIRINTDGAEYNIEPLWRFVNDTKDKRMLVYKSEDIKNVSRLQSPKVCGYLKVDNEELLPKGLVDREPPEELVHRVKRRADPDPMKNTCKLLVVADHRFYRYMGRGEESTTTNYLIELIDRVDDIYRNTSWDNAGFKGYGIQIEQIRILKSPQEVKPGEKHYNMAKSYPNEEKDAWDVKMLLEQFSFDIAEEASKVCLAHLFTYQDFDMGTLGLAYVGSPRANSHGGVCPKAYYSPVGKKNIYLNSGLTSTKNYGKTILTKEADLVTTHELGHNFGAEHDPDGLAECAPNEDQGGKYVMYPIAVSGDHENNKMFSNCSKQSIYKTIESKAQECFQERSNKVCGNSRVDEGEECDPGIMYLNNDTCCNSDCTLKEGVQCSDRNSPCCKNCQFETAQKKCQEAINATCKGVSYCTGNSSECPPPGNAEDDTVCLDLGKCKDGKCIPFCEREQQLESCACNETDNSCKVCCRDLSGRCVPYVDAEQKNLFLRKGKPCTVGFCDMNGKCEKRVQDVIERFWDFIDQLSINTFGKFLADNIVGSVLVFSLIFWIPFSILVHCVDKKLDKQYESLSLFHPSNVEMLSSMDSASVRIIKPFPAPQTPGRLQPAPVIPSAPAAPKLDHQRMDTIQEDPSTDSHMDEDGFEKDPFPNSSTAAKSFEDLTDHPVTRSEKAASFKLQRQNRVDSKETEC
Macrophage metalloelastase, sequence (P39900 whole entry): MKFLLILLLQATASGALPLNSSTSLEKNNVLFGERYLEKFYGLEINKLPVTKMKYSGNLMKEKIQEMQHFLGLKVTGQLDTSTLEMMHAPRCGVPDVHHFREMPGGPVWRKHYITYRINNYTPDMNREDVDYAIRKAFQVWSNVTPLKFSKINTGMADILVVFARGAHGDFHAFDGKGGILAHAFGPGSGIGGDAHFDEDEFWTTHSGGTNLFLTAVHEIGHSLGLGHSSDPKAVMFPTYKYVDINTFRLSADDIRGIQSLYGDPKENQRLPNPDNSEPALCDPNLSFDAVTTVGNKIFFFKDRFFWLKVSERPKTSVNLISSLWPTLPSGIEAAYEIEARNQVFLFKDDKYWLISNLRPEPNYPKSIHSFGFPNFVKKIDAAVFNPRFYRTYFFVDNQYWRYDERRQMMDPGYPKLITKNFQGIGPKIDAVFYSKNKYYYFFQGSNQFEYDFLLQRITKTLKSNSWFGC
Neutrophil collagenase, sequence (P22894 whole entry): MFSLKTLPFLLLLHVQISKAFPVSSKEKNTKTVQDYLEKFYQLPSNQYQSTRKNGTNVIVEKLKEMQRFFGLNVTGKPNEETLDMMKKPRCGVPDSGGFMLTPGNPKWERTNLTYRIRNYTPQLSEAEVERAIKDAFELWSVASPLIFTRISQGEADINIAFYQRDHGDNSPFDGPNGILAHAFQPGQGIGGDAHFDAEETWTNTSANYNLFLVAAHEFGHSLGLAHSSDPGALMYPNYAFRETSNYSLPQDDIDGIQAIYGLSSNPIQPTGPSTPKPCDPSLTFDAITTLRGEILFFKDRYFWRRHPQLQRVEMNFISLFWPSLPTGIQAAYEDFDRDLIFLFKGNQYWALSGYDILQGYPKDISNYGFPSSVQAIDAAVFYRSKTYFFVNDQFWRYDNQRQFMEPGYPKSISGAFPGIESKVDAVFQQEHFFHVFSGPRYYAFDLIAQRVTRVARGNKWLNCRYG

IC50 [1]: > 10 µM
IC50 (Collagenase 3): > 100 µM
IC50 (Neutrophil collagenase): 47 µM
inhibition [2]: < 10%
inhibition [3]: Dose-dependent effect
inhibition [4]: < 10%
IC50 [5]: > 10 µM
IC50 [6]: > 10 µM
IC50 (Matrilysin): > 100 µM
IC50 (Interstitial collagenase): > 10 µM
inhibition [7]: < 10%
inhibition [8]: < 10%
IC50 (Stromelysin-1 [9]): > 10 µM
IC50 [10]: > 100 µM
inhibition (Stromelysin-1 [12]): < 10%
Compound: O=C(COc1ccc(Cl)cc1)NNC(=S)NCCCCC1CCCCC1
IC50 [11]: 170 nM
